Bim-Mcl-1: human Bim-Mcl-1 interaction inhibition | 190,000 compounds, 0.1% hits | Bead-based flow cytometry, Bim peptide-Mcl-1 binding | inhibition, % at 10 µM | Q07820; in the data active means inhibition above about 40%;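 further: 0% = no compound tracer wells and 100% = peptide blocker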
MCL1 BIM primary: inhibitors of human MCL1 binding to BIM-BH3 peptide; AID 2057; inhibition, % at 10.9 µM; GST-MCL1 / FITC-Bim-BH3 fluorescence polarization; 320,000 compounds, 0.68% hits;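 active means inhibition above the mean inhibition of all tested compounds plus 3 SD, set per campaign, cut at about 40% in these data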;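 further: 0% = DMSO wells and 100% = unlabeled Bim-BH3 peptide control; higher means more loss of mP so more displacement of Bim peptide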
Mcl1-Bid inh: disrupts binding of human Mcl-1 to Bid peptide | Q07820 | TR-FRET Mcl-1/Bid-Dy647 peptide binding, 1536-well | inhibition, % at 21.7 µM | 220,000 compounds, 0.97% hits | AID 1021;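 active means compounds that cut the binding signal by more than half at the single screening dose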;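 further: His-tagged Mcl-1 with europium anti-His antibody binding Bid BH3 peptide; 0% = Mcl-1 plus peptide wells and 100% = peptide-only wells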
T cell modulator: T cell immune modulation candidate. response (vesicle binding), % at 7 µM. 2C CD8+ T cell-vesicle binding, flow cytometry; hits give low values. 330,000 compounds, 0.068% hits;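 active means response, share of CD8 T cells binding vesicles, and their 90th percentile fluorescence all below set limits, cut at about 80% in these data, passing the limit was not always enough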;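 further: values below 100% mean blocked vesicle binding to the CD8+ T cells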
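Assay system – 2C mouse CD8+ T cells · Also added – QL9-loaded Drosophila micro-vesicles · Timing – Cell–vesicle co-incubation 1.5 h at 37 °C, staining 20 min on ice · Signal – flow cytometry of vesicle-bound cells · Measure – percent CD8+ FL2 mean versus row control · Controls – Peptide-free naked vesicles (low) and QL9 vesicles with 0.7% DMSO vehicle (high)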
DSG3 Ab inh: blocks pemphigus antibody binding to human desmoglein-3. P32926. DSG3-coupled beads, scFv-anti-DSG3-GFP binding, flow cytometry; hits give low values. 310,000 compounds, 0.48% hits. binding (percent of control), % at 10 µM. AID 588358;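 active means binding more than 3 SD below its plate's average and above zero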;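 further: hits lower antibody fragment binding to DSG3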
Mcl1-Noxa inh: Mcl-1/Noxa interaction inhibition; TR-FRET Mcl-1/Noxa peptide binding, 2 h; inhibition, % at 21.7 µM; 220,000 compounds, 1.5% hits; AID 1022;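 active means compounds that cut the protein-peptide binding signal by more than 50% relative to plate controls in a single-dose test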;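 further: His-tagged Mcl-1 with rhodamine Noxa BH3 peptide and terbium anti-His antibody; 0% = Mcl-1 plus Noxa peptide wells and 100% = peptide-only wells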
BCLXL inh confirm: counter-screen for MCL1 inhibitors: confirmation of human Bcl-xL inhibitors. shares compounds with MCL1 BIM primary. inhibition, % at 10.9 µM. 1,700 compounds, 54% hits. GST-Bcl-xL / FITC-Bim BH3 peptide FP binding;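 active means inhibition above a cutoff equal to the mean inhibition of all tested compounds plus 3 SD, cut at about 30% in these data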;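 further: 0% = DMSO wells and 100% = unlabeled Bim BH3 control peptide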
Target sequence (Q07817 whole entry, looked up): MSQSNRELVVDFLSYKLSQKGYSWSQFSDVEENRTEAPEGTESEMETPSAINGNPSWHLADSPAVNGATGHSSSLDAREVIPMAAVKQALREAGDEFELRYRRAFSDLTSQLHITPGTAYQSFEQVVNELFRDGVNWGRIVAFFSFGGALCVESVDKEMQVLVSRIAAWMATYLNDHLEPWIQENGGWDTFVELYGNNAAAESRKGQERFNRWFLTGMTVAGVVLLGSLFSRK
MCL1 BIM confirm: MCL1-BIM-BH3 interaction inhibition, confirmation | shares compounds with MCL1 BIM primary | GST-MCL1 / FITC-Bim-BH3 fluorescence polarization | inhibition, % at 10.9 µM | 1,700 compounds, 61% hits | AID 2168;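 active means inhibition above the average of all tested compounds plus 3 SD, cut at about 40% in these data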;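 further: 0% = DMSO wells and 100% = unlabeled Bim-BH3 control peptide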
The depositor's hits bear a star; i = inactive; · = no result shown; + = active, no number. Most compounds without a hit are left out; they make up all but 2.3% or so of the library.

SMILES	Bim-Mcl-1	MCL1 BIM primary	Mcl1-Bid inh	T cell modulator	DSG3 Ab inh	Mcl1-Noxa inh	BCLXL inh confirm	MCL1 BIM confirm
CCOC(=O)C1=C(CSc2nc(-c3ccccc3)ccc2C#N)OC(N)=C(C#N)C1c1ccccc1 (stereo not given)	2	-45	-24	339	121	-17	·	·
O=C1CCCC2=C1C(c1ccco1)Nc1ccc3ccccc3c12 (stereo not given)	1	67*	60*	273	129	99*	28	78*
NC(=O)Cn1c(=O)n(Cc2ccco2)c(=O)c2c3c(sc21)CCCCC3	-1	77*	-18	573	·	64*	31*	77*
Cc1nn(-c2ccccc2)c(Cl)c1/C=N/Nc1ccc(S(=O)(=O)Nc2ccccc2C(=O)O)cc1[N+](=O)[O-]	-3	54*	100*	196	89	105*	20	27
O=C(Cn1cc([N+](=O)[O-])ccc1=O)NCC(=O)Nc1ccc(F)c(F)c1F	·	·	·	401	116	·	·	·
On1ccccc1=S	·	68*	·	205	94	·	2	2
Cc1ccccc1NC(=O)CSc1nnc(-c2ccco2)c(-c2ccco2)n1	0	52*	47	i	110	87*	35*	86*
Cc1ccc(Cl)cc1N(CC(=O)NC1CCCC1)C(=O)c1csnn1	·	14	·	325	103	·	·	·
C=CCN1C=C2C(=O)C(C)(OC(=O)CC)C(=O)C=C2C=C1CCCC (stereo not given)	·	29	-85	345	104	15	·	·
CCCn1c(SCC(=O)NC(=O)NC(C)(C)C)n[nH]c1=O	-2	6	-4	427	101	8	·	·
O=C(c1ccoc1)N1CCN(c2cc(-c3cccc(F)c3)nc3cc(-c4cccc(Cl)c4)nn23)CC1	·	·	·	·	99	·	·	·
O=C(NC1CCCCC1)N(c1ccccc1)c1nnc(-c2cccc([N+](=O)[O-])c2)s1	·	·	·	·	100	·	·	·
CC(=O)C1=C(C)OC(N)=C(C#N)C1c1ccco1 (stereo not given)	-2	59*	-10	146	85	30	20	16
CCC(=O)N1c2ccc(S(=O)(=O)NCCc3ccccc3)cc2CC1C (stereo not given)	·	2	·	304	·	·	·	·
FC(F)c1nc2ccccc2[nH]1	-2	-5	-4	254	100	-16	·	·
Cc1ccc2nc(-c3ccc(O)c(O)c3)cn2c1	·	40*	·	228	111	·	61*	82*
CCOc1cccc(C2C(C(=O)c3ccc(C)o3)=C(O)C(=O)N2c2nccs2)c1 (stereo not given)	2	143*	-96	411	110	8	156*	183*
COc1cc(C(=O)N(C)C2CCCCC2)cc(OC)c1OC	·	·	·	·	107	·	·	·
COc1ccc(SC[C@H](Cc2ccccc2)N2CC[C@@H](C(C)(C)C)CCC2=O)cc1	·	10	·	358	105	·	·	·
O=C1/C(=C/c2ccco2)Oc2c1ccc(O)c2CN1CCCCC1	1	128*	-13	740	99	54*	132*	148*
COC(=O)c1cc2c(C)c(C)c3ccccn3c-2c1C(=O)OC	2	115*	-19	476	95	-6	71*	81*
CCOC(=O)N1CC=C2C(C#N)=C(N)C(C#N)(C#N)[C@H](c3ccc(OCC)c(OCC)c3)[C@H]2C1	0	3	-29	188	92	15	·	·
CC1CCN(Cc2c(O)ccc3c2O/C(=C\c2ccco2)C3=O)CC1	2	149*	-12	447	95	56*	119*	140*
CC(=O)C12OC(C)(C)OC1CC1C3CCC4=CC(=O)C=CC4(C)C3(F)C(O)CC12C (stereo not given)	·	·	·	·	115	·	·	·
Nc1c(NCc2ccccc2)c(=O)[nH]c(=O)n1Cc1ccccc1	-6	88*	-55	148	122	11	8	15
Nc1ccc2c(c1)C/C(=C/c1ccco1)C2=O	-3	105*	-83	427	120	37	97*	106*
CN1CCN(C(c2ccc(Cl)cc2)c2cc(Cl)c3cccnc3c2O)CC1 (stereo not given)	·	43*	·	342	101	·	36*	95*
C[C@H]1CCC(=O)N([C@H](COc2ccccc2)Cc2ccccc2)CC1	·	2	·	i	108	·	·	·
